Holding throughout (format): biochemical
One test has as its target CPK34 (Arabidopsis thaliana, UniProt Q3E9C0). Kind of test: Standard filter-based kinetic assay for kinase activity, CPK34. The essentials:
(§1)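 Recombinant Arabidopsis CPK, GST-N/6xHis-C fusion, affinity-purified. Reactions used 1 ng/µL kinase and 0.1 mg/mL BSA in Ca²⁺/EGTA-buffered kinase buffer (1.1 mM CaCl₂, 1 mM EGTA). Peptide substrate was 0–200 µM. Started with 50 µM ATP plus 0.375 µCi [γ-³³P]ATP, 12 min at RT. Aliquots went onto P81 paper, were washed in 75 mM phosphoric acid, and counted by scintillation. kcat is in nmol P/min/mg enzyme; KM by Lineweaver–Burk.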

The next test deals with T1, CPK1 (Arabidopsis thaliana, UniProt Q06850).
T1 sequence (Q06850 1-610): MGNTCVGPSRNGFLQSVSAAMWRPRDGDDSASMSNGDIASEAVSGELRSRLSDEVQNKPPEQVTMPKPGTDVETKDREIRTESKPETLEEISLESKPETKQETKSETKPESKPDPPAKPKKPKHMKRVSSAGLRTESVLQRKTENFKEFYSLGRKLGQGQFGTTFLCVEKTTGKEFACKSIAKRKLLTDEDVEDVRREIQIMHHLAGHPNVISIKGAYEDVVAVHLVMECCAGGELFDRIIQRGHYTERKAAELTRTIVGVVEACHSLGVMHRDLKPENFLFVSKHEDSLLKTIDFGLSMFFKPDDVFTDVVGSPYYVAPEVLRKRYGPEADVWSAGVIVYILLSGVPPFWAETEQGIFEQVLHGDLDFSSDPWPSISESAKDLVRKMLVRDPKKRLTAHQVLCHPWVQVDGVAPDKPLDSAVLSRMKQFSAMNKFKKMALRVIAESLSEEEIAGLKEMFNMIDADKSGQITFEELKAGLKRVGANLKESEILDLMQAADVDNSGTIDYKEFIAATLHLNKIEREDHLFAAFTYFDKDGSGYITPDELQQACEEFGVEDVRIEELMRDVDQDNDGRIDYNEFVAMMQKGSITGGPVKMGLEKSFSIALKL
Nature of the test: Standard filter-based kinetic assay for kinase activity, CPK1. The essentials:
as §1

Another test has as its target T2, CPK10 (Arabidopsis thaliana, UniProt Q9M9V8).
T2 sequence (Q9M9V8 1-545): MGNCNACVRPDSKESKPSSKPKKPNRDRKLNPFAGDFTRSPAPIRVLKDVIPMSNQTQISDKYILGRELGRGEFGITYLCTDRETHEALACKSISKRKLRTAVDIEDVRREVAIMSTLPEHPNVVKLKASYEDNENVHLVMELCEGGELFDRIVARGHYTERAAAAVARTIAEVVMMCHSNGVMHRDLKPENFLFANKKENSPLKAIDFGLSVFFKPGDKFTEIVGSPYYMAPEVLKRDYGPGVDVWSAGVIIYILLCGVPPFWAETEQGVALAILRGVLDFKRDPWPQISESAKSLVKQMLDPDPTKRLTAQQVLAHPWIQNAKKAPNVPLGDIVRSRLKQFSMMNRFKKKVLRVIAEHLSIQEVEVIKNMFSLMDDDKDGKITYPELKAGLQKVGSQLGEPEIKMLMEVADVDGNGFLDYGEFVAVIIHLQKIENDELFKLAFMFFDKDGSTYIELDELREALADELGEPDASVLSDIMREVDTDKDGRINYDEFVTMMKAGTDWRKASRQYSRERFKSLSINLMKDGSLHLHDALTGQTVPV
Nature of the test: Standard filter-based kinetic assay for kinase activity, CPK10. The essentials: as §1

Another test concerns the target T3, CPK16 (Arabidopsis thaliana, UniProt Q7XJR9).
T3 sequence (Q7XJR9 1-571): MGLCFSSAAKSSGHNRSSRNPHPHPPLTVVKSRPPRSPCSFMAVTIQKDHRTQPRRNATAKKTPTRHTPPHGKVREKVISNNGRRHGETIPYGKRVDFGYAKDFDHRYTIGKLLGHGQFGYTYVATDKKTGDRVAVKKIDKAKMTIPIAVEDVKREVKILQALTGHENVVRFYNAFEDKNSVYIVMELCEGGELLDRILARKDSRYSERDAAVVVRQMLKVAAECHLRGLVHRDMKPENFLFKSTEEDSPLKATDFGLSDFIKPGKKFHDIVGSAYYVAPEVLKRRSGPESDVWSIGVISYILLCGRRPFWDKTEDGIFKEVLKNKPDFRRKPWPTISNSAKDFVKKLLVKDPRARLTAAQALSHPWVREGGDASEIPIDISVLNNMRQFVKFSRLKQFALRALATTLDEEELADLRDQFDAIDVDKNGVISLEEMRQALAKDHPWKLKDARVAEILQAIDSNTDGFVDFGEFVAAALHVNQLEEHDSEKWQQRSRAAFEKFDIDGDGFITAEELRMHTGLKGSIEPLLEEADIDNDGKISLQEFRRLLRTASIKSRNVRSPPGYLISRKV
Nature of the test: Standard filter-based kinetic assay for kinase activity, CPK16.

[1] abbreviates: Table 5, independent reaction 1 (first value in cell).
Where [2] appears, read: Table 5, independent reaction 2 (second value in cell).
[3] abbreviates: Table 4, independent reaction 1 (first value in cell).
Where [4] appears, read: Table 4, independent reaction 2 (second value in cell).

Chain of CPK34 (Q3E9C0 whole entry, the tested form may be a part): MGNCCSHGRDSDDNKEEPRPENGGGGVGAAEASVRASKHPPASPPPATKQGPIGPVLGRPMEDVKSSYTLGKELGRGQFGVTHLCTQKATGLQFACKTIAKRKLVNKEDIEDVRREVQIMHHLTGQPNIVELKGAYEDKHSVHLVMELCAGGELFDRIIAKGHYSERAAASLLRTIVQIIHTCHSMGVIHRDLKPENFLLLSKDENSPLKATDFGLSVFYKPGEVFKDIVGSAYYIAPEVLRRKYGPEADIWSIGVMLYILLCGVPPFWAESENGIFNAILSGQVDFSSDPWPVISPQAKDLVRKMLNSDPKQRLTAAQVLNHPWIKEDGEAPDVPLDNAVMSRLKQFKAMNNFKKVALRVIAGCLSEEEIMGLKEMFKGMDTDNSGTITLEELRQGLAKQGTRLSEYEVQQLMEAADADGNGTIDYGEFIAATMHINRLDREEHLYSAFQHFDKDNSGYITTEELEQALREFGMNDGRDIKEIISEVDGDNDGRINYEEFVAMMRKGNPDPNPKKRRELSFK

Take aDFLKRLLSaGMNPN [jfh-597]: the “Kcat, CPK34” value on CPK34 (setting [1]) is 475 nmol phosphate incorporated/min/mg enzyme; at CPK34 (setting [2]), 614 nmol phosphate incorporated/min/mg enzyme. The “kcat, CPK1” value on CPK1 (setting [1]) is given as 5790 nmol phosphate incorporated/min/mg enzyme; at CPK1 (setting [2]), 5900 nmol phosphate incorporated/min/mg enzyme. The “kcat, CPK10” value on CPK10 (setting [1]) is on record as 1264 nmol phosphate incorporated/min/mg enzyme; on CPK10 (setting [2]), 1639 nmol phosphate incorporated/min/mg enzyme.
With “PLARTLSVAGLPGKK [ach-393, Syntide-2, reference compound]”, the “Kcat, CPK34” value at CPK34 (setting [1]) is 155 nmol phosphate incorporated/min/mg enzyme; at CPK34 (setting [2]), 225 nmol phosphate incorporated/min/mg enzyme. Also, the “kcat, CPK1” value on CPK1 (setting [1]) is on record as 362 nmol phosphate incorporated/min/mg enzyme; at CPK1 (setting [2]) it was 482 nmol phosphate incorporated/min/mg enzyme. Further, the “kcat, CPK10” value on CPK10 (setting [1]) is given as 252 nmol phosphate incorporated/min/mg enzyme; on CPK10 (setting [2]), 217 nmol phosphate incorporated/min/mg enzyme.
On to “KRFSFKKSFKLSGFSFKK [ach-400, reference compound]”, for which the entries for the “Kcat, CPK34” value on CPK34 (setting [3]) and on CPK34 (setting [4]) were 398 nmol phosphate incorporated/min/mg CPK and 541 nmol phosphate incorporated/min/mg CPK, respectively. Besides, the “Kcat, CPK16” value on CPK16 (setting [3]) was 1795 nmol phosphate incorporated/min/mg CPK; at CPK16 (setting [4]), 1429 nmol phosphate incorporated/min/mg CPK.
Consider RYRRMERTSSMPRAS [jfh-097], for which the “Kcat, CPK34” value at CPK34 (setting [3]) is reported as 502 nmol phosphate incorporated/min/mg CPK; on CPK34 (setting [4]), 718 nmol phosphate incorporated/min/mg CPK. In addition, the “Kcat, CPK16” value at CPK16 (setting [3]) is listed as 3734 nmol phosphate incorporated/min/mg CPK; at CPK16 (setting [4]), 2677 nmol phosphate incorporated/min/mg CPK.
For VKIISRIF[S]QRSFRR [jfh-515] the same measures were 223 nmol phosphate incorporated/min/mg CPK, 231 nmol phosphate incorporated/min/mg CPK, 5114 nmol phosphate incorporated/min/mg CPK and 4854 nmol phosphate incorporated/min/mg CPK.
